Measurements published in ChEMBL document CHEMBL3396987, “Discovery and structure-activity relationship studies of N6-benzoyladenine derivatives as novel BRD4 inhibitors” (Bioorg Med Chem, 2015).
Activity calls are given as the source filed them. No cut-off for these calls is given here.

Tests used:
[1] = target: T1, Bromodomain-containing protein 4 (Homo sapiens, UniProt O60885); test: Inhibition of BRD4 bromodomain-1 (unknown origin) by europium based LANCE TR-FRET assay
[2] = target: T1, Bromodomain-containing protein 4; settings: at 100 µM
[3] = target: T1, Bromodomain-containing protein 4; test: Inhibition of BRD4 bromodomain-1 (unknown origin) at 300 uM by europium based LANCE TR-FRET assay
How it was run: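 Run with a commercial BRD4 bromodomain 1 TR-FRET assay kit, read out as europium-based LANCE time-resolved fluorescence resonance energy transfer.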

Row | Structure (SMILES) | IC50 [1] [µM] | inhibition [2] | inhibition [3] [%]
1 | O=C(Nc1ncnc2nc[nH]c12)c1ccccc1 | 34.2 | – | –
2 | O=C1CCC(N2C(=O)c3ccccc3C2=O)C(=O)N1 (stereo unspecified) | – | inactive | –
3 | CSc1ccccc1C(=O)Nc1ncnc2[nH]cnc12 | 29.7 | – | –
4 | O=C(Nc1cccc2c1ncn2C(=O)c1ccccc1)c1ccccc1 | – | 7.2% | < 50
5 | CN(C)c1ccccc1C(=O)Nc1ncnc2[nH]cnc12 | 5.6 | – | –
6 | c1ccc(CNc2ncnc3[nH]cnc23)cc1 | – | inactive | –
7 | O=C(Nc1ncnc2[nH]cnc12)c1ccccc1Br | – | 39% | < 50
8 | COc1cccc(C(=O)Nc2ncnc3[nH]cnc23)c1OC | 78.6 | – | –
9 | C/C(=C\CNc1ncnc2[nH]cnc12)CO | – | inactive | –
10 | COc1ccc(C(=O)Nc2ncnc3[nH]cnc23)c(OC)c1 | – | 40.8% | < 50
11 | O=C(Nc1ncnc2[nH]cnc12)c1cccc(Br)c1 | – | 44.5% | < 50
12 | CCCOc1ccccc1C(=O)Nc1ncnc2[nH]cnc12 | 20 | – | –
13 | O=C(Nc1ccncn1)c1ccccc1 | – | 5.8% | < 50
14 | COc1cccc(C(=O)Nc2ncnc3[nH]cnc23)c1 | 63 | – | –
15 | Cc1noc(C)c1N1C(=O)c2ccccc2C1=O | – | inactive | –
16 | COc1ccc(OC)c(C(=O)Nc2ncnc3[nH]cnc23)c1 | 7.2 | – | –
17 | O=C(Nc1cccc2ncccc12)c1ccccc1 | – | 16.4% | < 50
18 | O=C(Nc1cccc2[nH]cnc12)c1ccccc1 | – | 4.8% | < 50
19 | COc1cccc(OC)c1C(=O)Nc1ncnc2[nH]cnc12 | – | 11.5% | < 50
20 | COc1ccc(C(=O)Nc2ncnc3[nH]cnc23)cc1 | 34.5 | – | –
21 | COc1cc(OC)cc(C(=O)Nc2ncnc3[nH]cnc23)c1 | 17.9 | – | –
22 | COc1ccc(C(=O)Nc2ncnc3[nH]cnc23)cc1OC | 7.8 | – | –
23 | COc1cc(OC)c(C(=O)Nc2ncnc3[nH]cnc23)cc1OC | 0.427 | – | –
24 | Cn1cnc2c(NC(=O)c3ccccc3)ncnc21 | – | 3.7% | < 50
25 | Cc1n[nH]c(C)c1CN1C(=O)c2ccccc2C1=O | – | inactive | –
26 | COc1ccccc1C(=O)Nc1ncnc2[nH]cnc12 | 16 | – | –
27 | O=C(Nc1ncnc2[nH]cnc12)c1ccc(Br)cc1 | – | 36.7% | < 50
28 | Cc1ccccc1C(=O)Nc1ncnc2[nH]cnc12 | – | 40.4% | < 50
29 | O=C(c1ccccc1)N(C(=O)c1ccccc1)c1ccncn1 | – | 11% | < 50
